Legend:
LNCaP [1] = assay: Decrease in androgen receptor protein expression in LNCaP cells by Western blotting; format: functional, cell-based; conditions: Homo sapiens
Procedure, shortened: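 Whole-cell lysates were made in 0.1M Tris/0.5% Triton X-100 with protease inhibitor, and protein was measured by Bradford. Samples were run on 10% SDS-PAGE and immunoblotted with anti-AR monoclonal AR441 (1:500), HRP secondary and ECL. Signal was normalized to β-actin, and EC50 was taken from dose-response curves.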

LNCaP [2] = assay: Growth inhibition of human LNCaP cells after 5 days by MTT colorimetric assay; conditions: 120 h

SMILES: O=c1cc(CO)oc(C(Nc2ccccc2)c2ccccc2)c1O (centres undefined)
- EC50 (LNCaP [1]): 212 µM
- IC50 (LNCaP [2]): 20.9 µM

SMILES: CCOC(=O)c1ccccc1OC(=O)Oc1ccccc1C(=O)OCC
- EC50 (LNCaP [1]): 65.5 µM
- IC50 (LNCaP [2]): 4.5 µM

SMILES: Cc1ccc(S(=O)(=O)Nc2ccc(C)cc2[N+](=O)[O-])cc1
- EC50 (LNCaP [1]): 76 µM
- IC50 (LNCaP [2]): 39.8 µM

SMILES: CSc1ccc(OS(=O)(=O)c2cccc3nsnc23)cc1
- EC50 (LNCaP [1]): 17.5 µM
- IC50 (LNCaP [2]): > 50 µM

SMILES: CCN(CCO)C(C(=O)c1ccc(Cl)cc1)c1ccc(Cl)cc1 (centres undefined)
- EC50 (LNCaP [1]): 39.5 µM
- IC50 (LNCaP [2]): 8.31 µM

SMILES: O=C(CNCCCc1ccccc1)c1ccc(O)c(O)c1
- EC50 (LNCaP [1]): 43.5 µM
- IC50 (LNCaP [2]): 26.9 µM

SMILES: COc1cc(/C=C/C(=O)CC(=O)/C=C/c2ccc(O)c(OC)c2)ccc1O [CURCUMIN]
- EC50 (LNCaP [1]): 35 µM

SMILES: O=C(O)c1ccccc1Nc1cccc(C(F)(F)F)c1 [FLUFENAMIC ACID]
- EC50 (LNCaP [1]): 200 µM

Reference: ChEMBL document CHEMBL1147925, “First pharmacophore-based identification of androgen receptor down-regulating agents: discovery of potent anti-prostate cancer agents” (Bioorg Med Chem, 2007)
